pEC50: −log10 of the molar value. Where only a bound is given, the exact number is not on record here.

The record followed here is ChEMBL document CHEMBL1148783, “Selection of a respiratory syncytial virus fusion inhibitor clinical candidate, part 1: improving the pharmacokinetic profile using the structure-property relationship” (J Med Chem, 2007).

Series [1] can be described thus: Cytotoxicity against HeLaM cells. It counts as cell-based, M-HeLa. The conditions noted are these: human.
Series [2] deals with Respiratory syncytial virus. Kind of series: Antiviral activity against RSV in HeLaM cells. It counts as functional, organism-based. The conditions noted are these: human respiratory syncytial virus. A digest of the protocol:
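HeLaM epithelial-like cells infected with RSV with or without a range of compound concentrations, with virus, cell and cytotoxicity controls and ribavirin as reference in each test. After one week of incubation, viability was read by MTT and spectrophotometric OD. pEC50 was calculated from the OD values.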

The nature of series [3]: Half life (24 to 96 hrs) in Sprague-Dawley rat lung. It counts as ADME, tissue-based. A digest of the protocol: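 Lung half-life came from IV-dosed male Sprague-Dawley rats (1 mg/kg, 10 min tail-vein infusion), with three animals per time point. Lungs were homogenized in water (1/9 w/v) and analyzed by LC-MS/MS, using the concentrations measured between 24 and 96 h post-dose.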

Series [4] can be described thus: Drug level in Sprague-Dawley rat lung after 4 hrs. It counts as ADME, tissue-based. Particulars: read-out: Drug uptake. A digest of the protocol:
(§1)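 Male Sprague-Dawley rats (250-300 g) were given a 10 min tail-vein infusion at a final dose of 1 mg/kg. Three rats per time point were killed at 4, 24, 96 and 168 h. Plasma was taken from EDTA blood, and lung was homogenized 1/9 w/v in demineralized water. Samples were stored at ≤-18 °C and quantified by a qualified LC-MS/MS method.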

Series [5] can be described thus: Drug level in Sprague-Dawley rat lung after 96 hrs. The conditions noted are these: read-out: Drug uptake. The class given is ADME, tissue-based. A digest of the protocol:
as §1

Series [6] is described as follows: Drug level in Sprague-Dawley rat plasma after 24 hrs. The class given is ADME, cell-free. Particulars: read-out: Drug uptake. A digest of the protocol:
as §1

Series [7] can be described thus: Drug level in Sprague-Dawley rat lung after 168 hrs. The conditions noted are these: read-out: Drug uptake. The class given is ADME, tissue-based. A digest of the protocol:
as §1

Series [8] is described as follows: Drug level in Sprague-Dawley rat lung after 24 hrs. Particulars: read-out: Drug uptake. It counts as ADME, tissue-based. A digest of the protocol: as §1
Series [9] in a line: Drug level in Sprague-Dawley rat plasma after 4 hrs. The class given is ADME, cell-free. The conditions noted are these: read-out: Drug uptake. A digest of the protocol:
as §1

By CC50 is commonly meant the concentration that lowers cell viability or growth by half. In general, pEC50 refers to −log10 of the EC50, conventionally taken in molar units. Read a low pEC50 as a large EC50. Compound `Cc1ccc(O)c(Cn2c(NC3CCN(CCC(=O)O)CC3)nc3c(C)cccc32)n1` showed a CC50 in series [1] above 100 µM. Also, in series [2], the pEC50 is 6.80.

A word on the half-life: it is the time needed for the level to fall by half in the phase considered. A lower half-life goes with fast loss. For `Cc1cc(C)c2nc(NCCCN3CCOCC3)n(Cc3nc(C)ccc3O)c2c1`, the midpoint of cytotoxicity in series [1], the CC50, lay at 50.1 µM. The compound also showed a half-life in [3] of 14 h. Further, in series [2], the pEC50 was 6.90.

For the compound `Cc1ccc(O)c(Cn2cnc3c(C)cccc32)n1`, in series [4], the concentration at 4 h stood at 3.9 ng/mL.

For the compound `Cc1ccc(O)c(Cn2c(NC3CCN(CCC(C)C)CC3)nc3c(C)cccc32)n1`, the CC50 in series [1] is above 100 µM. In series [2], this compound had a pEC50 of 6.20.

On to `NCCN1CCC(Nc2nc3ccccc3[nH]2)CC1`, for which the concentration at 4 h is 247 ng/mL in series [4] and 11.8 ng/mL in series [9]. For the same compound, the concentration at 96 h in series [5] came to 83.7 ng/mL. Further, the concentration at 24 h in series [6] was found to be 6.1 ng/mL; in series [8] it was 295 ng/mL. The concentration at 168 h in series [7] came out at 37.8 ng/mL.

In series [1], `Cc1ccc(O)c(Cn2c(NC3CCN(CCN4CCCC4)CC3)nc3c(C)cccc32)n1` had a CC50 of 39.8 µM. The half-life in [3] is 206 h. In series [2], this compound showed a negative-log EC50 (pEC50) of 8.00.

`CC(=O)NCCNc1nc2c(C)cc(C)cc2n1Cc1nc(C)ccc1O` showed a cytotoxic concentration (CC50) in series [1] of 12.6 µM. Moreover, in series [2], the pEC50 is 5.30.

On to `CCCCNc1nc2c(C)cc(C)cc2n1Cc1nc(C)ccc1O`, for which the half-maximal cytotoxic concentration (CC50) in [1] is 7.94 µM. The compound further showed a pEC50 in [2] below 4.00.

Consider `Cc1cc(C)c2nc(NCC(O)CO)n(Cc3nc(C)ccc3O)c2c1` (stereo not drawn), for which half-maximal cytotoxicity in [1] (CC50) was put at 50.1 µM. The half-life in series [3] was below 24 h. The compound also showed a pEC50 in series [2] of 7.40.

Turning to `Cc1cc(C)c2nc(NCCCN3CCN(C)CC3)n(Cc3nc(C)ccc3O)c2c1`, half-maximal cytotoxicity in series [1] (CC50) was put at 50.1 µM. Moreover, the half-life in [3] was 80 h. In series [2], this compound showed a pEC50 of 7.60.

Turning to `Cc1ccc(O)c(Cn2c(NC3CCN(CCN)CC3)nc3c(C)cccc32)n1` [JNJ 2408068], the concentration at 4 h in [4] was 576 ng/mL; in [9], 0.97 ng/mL. In series [1], this compound showed a half-maximal cytotoxic concentration (CC50) above 100 µM. In addition, the concentration at 96 h in series [5] was 439 ng/mL. In addition, the concentration at 24 h in [6] stood at 0.33 ng/mL; in series [8] it was 559 ng/mL. In addition, in series [7], the concentration at 168 h was 387 ng/mL. In series [3], the half-life is 153 h. Also, in [2], the pEC50 was 9.60.

On to `Cc1ccc(O)c(Cn2c(NC3CCN(CCCS(N)(=O)=O)CC3)nc3c(C)cccc32)n1`, for which the CC50 in [1] is above 100 µM. Moreover, the half-life in [3] is 57 h. For the same compound, the pEC50 in series [2] is 7.90.

Consider `Cc1ccc(O)c(Cn2c(NC3CCN(CC(O)C(C)(C)C)CC3)nc3c(C)cccc32)n1` (stereo not drawn), for which the CC50 in series [1] is 39.8 µM. This compound also gave a pEC50 in series [2] of 6.10.

On to `CNS(=O)(=O)CCCN1CCC(Nc2nc3c(C)cccc3n2Cc2nc(C)ccc2O)CC1`, for which the CC50 in series [1] is 79.4 µM. The same compound showed a half-life in series [3] of 32 h. Further, the pEC50 in [2] was 7.30.

Turning to `Cc1cc(C)c2nc(NCCc3ccccc3)n(Cc3nc(C)ccc3O)c2c1`, in series [1], the midpoint of cytotoxicity, the CC50, lay at 6.31 µM. In series [2], this compound showed a pEC50 below 4.00.

Consider `Cc1cc(C)c2nc(NCCCO)n(Cc3nc(C)ccc3O)c2c1`, for which, in series [1], the half-maximal cytotoxic concentration (CC50) was 63.1 µM. This compound also showed a pEC50 in [2] of 6.80.

`Cc1ccc(O)c(Cn2c(NC3CCN(CCC(N)=O)CC3)nc3c(C)cccc32)n1` had a half-maximal cytotoxic concentration (CC50) in series [1] above 100 µM. Also, the half-life in series [3] was 46 h. Moreover, the pEC50 in [2] was 7.30.

In the case of `Cc1ccc(O)c(Cn2c(NC3CCN(CCO)CC3)nc3c(C)cccc32)n1`, in series [1], the CC50 is above 100 µM. This compound had a half-life in [3] of 29 h. This compound showed a negative-log EC50 (pEC50) in series [2] of 7.70.

The compound `CNCCCNc1nc2c(C)cc(C)cc2n1Cc1nc(C)ccc1O` had a half-maximal cytotoxic concentration (CC50) in series [1] of 50.1 µM. In [3], the half-life was 93 h. In series [2], this compound had a negative-log EC50 (pEC50) of 9.20.

Regarding `Cc1cc(C)c2nc(NCCCN)n(Cc3nc(C)ccc3O)c2c1`, the CC50 in [1] was above 100 µM. The compound also had a half-life in [3] of 68 h. The pEC50 in [2] was 9.60.

The compound `Cc1ccc(O)c(Cn2c(NC3CCN(CCN)CC3)nc3ccccc32)n1` gave a CC50 in series [1] above 100 µM. Besides, the half-life in series [3] was 211 h. In series [2], this compound showed a pEC50 of 9.50.

As to `Cc1ccc(O)c(Cn2c(NC3CCN(CC(O)CN(C)C)CC3)nc3c(C)cccc32)n1` (stereo not drawn), in [1], the CC50 is above 100 µM. In [3], the half-life is 556 h. In addition, the pEC50 in series [2] is 8.50.

In turn, `Cc1ccc(O)c(Cn2c(NC3CCN(C)CC3)nc3c(C)cccc32)n1` gave a CC50 in [1] of 50.1 µM. Further, the pEC50 in series [2] is 6.80.

With `Cc1cc(C)c2nc(NCCNc3ccccc3)n(Cc3nc(C)ccc3O)c2c1`, the CC50 in series [1] is 3.16 µM. The pEC50 in [2] was below 4.00.

Consider `Cc1ccc(O)c(Cn2c(NC3CCN(CCN4CCOCC4)CC3)nc3c(C)cccc32)n1`, for which it took 63.1 µM to reach half-maximal cytotoxicity in series [1] (CC50). This compound showed a half-life in series [3] of 35 h. This compound also showed a pEC50 in [2] of 6.80.
